Experimental data from ChEMBL document CHEMBL1156047, “Diastereoisomers of 2-benzyl-2, 3-dihydro-2-(1H-inden-2-yl)-1H-inden-1-ol: potential anti-inflammatory agents” (2009).

Tests used:
RBL-2H3 [1] = assay: Antiinflammatory activity against calcium ionophore A23187-induced beta-hexosaminidase release from rat RBL2H3 cells at 10 uM after 30 mins; format: functional; conditions: RBL-2H3, 0.5 h
How it was run: (§1)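 RBL-2H3 cells plated at 1 × 10⁵ cells/cm² in 24-well plates and allowed to adhere ≥3 h. Medium replaced with fresh medium containing calcium ionophore A23187 plus compound (0.3–50 µM range; DMSO 0.5% solvent control). Incubation 30 min, 37 °C, 5% CO₂. Supernatant β-hexosaminidase measured with p-nitrophenyl N-acetyl-glucosaminide in citrate pH 4.5 for 1 h at 37 °C, stopped with NaOH, read at 405 nm. Values are % of total (Triton X-100 lysate), spontaneous release subtracted. Triplicate.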

RBL-2H3 [2] = assay: Antiinflammatory activity against calcium ionophore A23187-induced beta-hexosaminidase release in rat RBL2H3 cells at 50 uM after 30 mins; format: functional; conditions: RBL-2H3, 0.5 h; how it was run: as §1
Ileum [3] = assay: Muscle relaxant activity in potassium-depolarized guinea pig ileum assessed as inhibition of calcium-induced contraction at 10 uM; format: functional; conditions: Cavia porcellus
How it was run: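 Isolated guinea-pig ileum depolarised with potassium; sustained contraction induced by calcium (2.5 mM). Test compounds at 1 × 10⁻⁵ M, with nifedipine 1 × 10⁻⁸ M as reference. Result expressed as % inhibition of the calcium contracture. Mean ± SEM, n = 6–12.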

RBL-2H3 [4] = assay: Antiinflammatory activity against calcium ionophore A23187-induced beta-hexosaminidase release from rat RBL2H3 cells after 30 mins; format: functional, cell-based; how it was run: as §1
Mus musculus = assay: Antiinflammatory activity against arachidonic acid-induced ear edema in Balb/C mouse at 300 ug/ear administered topically 1 hr before arachidonic acid challenge measured after 60 mins; format: functional
How it was run: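 Topical application in 100 µL acetone (compound 300 µg, indomethacin 300 µg positive control, vehicle alone) to mouse ear; oedema induced with arachidonic acid (4 mg). Ear width measured with a micrometer screw gauge before and 60 min after induction. Oedema expressed as percentage of normal by comparing left and right ear widths. n = 4–8 per group.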

Ileum [5] = assay: Muscle relaxant activity in potassium-depolarized guinea pig ileum assessed as inhibition of calcium-induced contraction at 10 nM; format: functional; conditions: Cavia porcellus
How it was run: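 Isolated guinea-pig ileum, depolarised with potassium, in which calcium (2.5 mM) induced a sustained contraction. The agent was applied at 1 × 10^-8 M, and activity was expressed as percent inhibition of the calcium contracture. Values are given as mean with SEM, n = 6.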

SMILES	inhibition at 10 µM (RBL-2H3 [1]) [%]	inhibition at 50 µM (RBL-2H3 [2]) [%]	inhibition at 10 µM (Ileum [3]) [%]	inhibition (RBL-2H3 [4])	inhibition (INH) (Mus musculus) [%]	inhibition at 0.01 µM (Ileum [5]) [%]
O[C@H]1c2ccccc2C[C@@]1(Cc1ccccc1)C1=Cc2ccccc2C1	40	75	36.4	Dose-dependent effect	59	
COc1ccc2c(c1)c(CC(=O)O)c(C)n2C(=O)c1ccc(Cl)cc1 [INDOMETHACIN]					50	
O[C@H]1c2ccccc2C[C@]1(Cc1ccccc1)C1=Cc2ccccc2C1	45	96	18.9	Dose-dependent effect	45	
COC(=O)C1=C(C)NC(C)=C(C(=O)OC)C1c1ccccc1[N+](=O)[O-] [NIFEDIPINE]						48.1
